Reference: ChEMBL document CHEMBL4043311, “Developing Equipotent Teixobactin Analogues against Drug-Resistant Bacteria and Discovering a Hydrophobic Interaction between Lipid II and Teixobactin” (J Med Chem, 2018)
≈ marks a conversion by molar mass, not a printed value. Calls of active or inactive are those of the source. The calls are words filed in the database; no cut-off is given here.

How the values were obtained:
Staphylococcus aureus [1] = assay: Antibacterial activity against Staphylococcus aureus ATCC 29213 at undecaprenyl-phosphate/test compound molar ratio 0.5 to 2 preincubated with undecaprenyl-phosphate for 30 mins followed by bacterial inoculation measured after overnight incubation; format: functional
Procedure, shortened: (§1)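 Test agent at 4x or 8x its broth MIC mixed with lipid II or C55-P (2x or 0.5x molar excess over compound) in MHII broth with 0.05% tween-80, 30 min at rt; exponential S. aureus ATCC 29213 then added to final OD600 0.001. Overnight at 37 °C; growth judged by eye and plate-reader absorbance. Run two or three times.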

[2] = Binding affinity to undecaprenyl-phosphate at 1 to 4 nmol after 30 mins by TLC method
Procedure, shortened: (§2)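 Lipid II or C55-P (1 nmol) incubated with 1, 2, 3 or 4 nmol compound in 50 mM Tris/HCl pH 7.5, 30 min at rt. Extracted twice with pyridinium acetate (6 M, pH 4.2)/butanol (1:2), then washed with butanol-saturated water. Organic phase run on silica TLC in chloroform/methanol/water/ammonia (88:48:10:1) and stained with phosphomolybdic acid; loss of lipid band scored. Done twice.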

Staphylococcus aureus [3] = assay: Antibacterial activity against Staphylococcus aureus ATCC 29213 at lipid 2/test compound molar ratio 2 preincubated with lipid 2 for 30 mins followed by bacterial inoculation measured after overnight incubation; format: functional; procedure, shortened: as §1
[4] = Binding affinity to Bacillus subtilis UDP-MurNAc-L-Ala-gamma-DGlu-meso-Dap-D-Ala-D-Ala by ITC method
Procedure, shortened: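 Park's nucleotide was isolated from Bacillus subtilis. ITC run at 25 °C in DMSO:H2O (85:15). The lipid II analogue (0.375 mM) was titrated into 0.025 mM test compound.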

Streptococcus pneumoniae [5] = assay: Antibacterial activity against Streptococcus pneumoniae D39 infected in C57BL/6J mouse at 5 x 10^4 cfu/mouse assessed as reduction of bacterial burden in blood at 1 to 5 mg/kg, iv administered 1 hr post infection measured after 12 to 22 hrs relative to control; format: functional
Procedure, shortened: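 Female C57BL/6J mice, 6-8 weeks, 4 per group, given 0.2 mL S. pneumoniae D39 i.p. (5×10^4 c.f.u. per mouse). At 1 h post-infection a single i.v. dose of 5 or 1 mg/kg was given in PBS:Cremophor-EL:DMSO (94:5:1). Vehicle and vancomycin 5 mg/kg groups were included. Blood c.f.u. counted at 12, 18 and 22 h.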

[6] = Binding affinity to lipid 2 at 4 nmol after 30 mins by TLC method; procedure, shortened: as §2
Staphylococcus aureus [7] = assay: Antibacterial activity against methicillin-resistant Staphylococcus aureus BAA-1695 after 20 hrs by broth microdilution method; format: functional; conditions: BAA-1695, 20 h
Procedure, shortened: (§3)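 Broth microdilution per CLSI in cation-adjusted Mueller-Hinton broth with 0.002% polysorbate 80. Analogues were made up as 10 mg/mL DMSO stocks, then diluted in MHB. Inoculum approx. 5×10^5 cells/mL. Incubated 20 h at 37°C; MIC taken as the lowest concentration with no visible growth. Run three times.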

Staphylococcus aureus [8] = assay: Antibacterial activity against Staphylococcus aureus ATCC 29213 at lipid 2/test compound molar ratio 0.5 preincubated with lipid 2 for 30 mins followed by bacterial inoculation measured after overnight incubation; format: functional; procedure, shortened: as §1
Streptococcus pneumoniae [9] = assay: Antibacterial activity against Streptococcus pneumoniae D39 infected in C57BL/6J mouse at 1 x 10^4 cfu/mouse assessed as mouse survival rate at 1 to 5 mg/kg, iv administered 1 hr post infection measured after 48 hrs relative to control; format: functional
Procedure, shortened: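 C57BL/6J female mice, 6-8 weeks, infected i.p. with 0.2 mL S. pneumoniae D39 suspension (1×10^4 c.f.u. per mouse), an inoculum giving at least 90% mortality within 48 h; 6 per group. Single i.v. dose 1 h post-infection at 5, 2 or 1 mg per kg in PBS:Cremophor-EL:DMSO (94:5:1); vehicle and vancomycin (5 mg per kg) controls. Survival scored at 48 h; log-rank test.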

Enterococcus faecalis = assay: Antibacterial activity against […] Enterococcus faecalis ATCC 29212 after 20 hrs by broth microdilution method; format: functional; conditions: ATCC 29212, 20 h; procedure, shortened: as §3
Streptococcus pneumoniae [10] = assay: Antibacterial activity against Streptococcus pneumoniae D39 after 20 hrs by broth microdilution method; format: functional; conditions: D39, 20 h
Procedure, shortened: (§4)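 CLSI broth microdilution in cation-adjusted Mueller-Hinton broth with 3% lysed horse blood for streptococci and 0.002% polysorbate 80. Compounds taken from 10 mg/mL DMSO stocks and diluted in broth. Inoculum about 5×10^5 cells/mL. After 20 h at 37 °C, MIC read as lowest concentration with no visible growth. Done three times.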

Streptococcus pyogenes = assay: Antibacterial activity against Streptococcus pyogenes ATCC 19615 after 20 hrs by broth microdilution method; format: functional; conditions: ATCC 19615, 20 h; procedure, shortened: as §4
Staphylococcus aureus [11] = assay: Antibacterial activity against methicillin-sensitive Staphylococcus aureus TH 4806 after 20 hrs by broth microdilution method; format: functional; conditions: TH 4806, 20 h; procedure, shortened: as §3

**Q.** Which results are given for `CC[C@@H](C)[C@@H](NC(=O)[C@@H](CCC(N)=O)NC(=O)[C@H](CO)NC(=O)[C@@H](NC(=O)[C@H](N)Cc1ccc(-c2ccccc2)cc1)[C@@H](C)CC)C(=O)N[C@H](C(=O)N[C@@H](CO)C(=O)N[C@H]1C(=O)N[C@@H](C)C(=O)N[C@@H](CCCCN)C(=O)N[C@@H]([C@@H](C)CC)C(=O)O[C@H]1C)[C@@H](C)CC`?
**A.** Activity (Staphylococcus aureus [1]): Active; Activity [2]: inactive; Activity (Staphylococcus aureus [3]): inactive; Kd [4]: 23 µM; Activity (Streptococcus pneumoniae [5]): 6 deltalog10CFU/ml; Activity [6]: inactive; MIC (Staphylococcus aureus [7]): 0.5 µg/mL (≈ 0.391 µM); Activity (Staphylococcus aureus [8]): Active; Survival (Streptococcus pneumoniae [9]): 100%; MIC (Enterococcus faecalis): 0.5 µg/mL (≈ 0.391 µM); MIC (Streptococcus pneumoniae [10]): < 0.032 µg/mL; MIC (Streptococcus pyogenes): < 0.25 µg/mL; MIC (Staphylococcus aureus [11]): 0.5 µg/mL (≈ 0.391 µM)
